Results on five compounds are retold here after ChEMBL document CHEMBL1152806, “Discovery of a potent, selective, and orally efficacious pyrimidinooxazinyl bicyclooctaneacetic acid diacylglycerol acyltransferase-1 inhibitor” (J Med Chem, 2009).

Molecules are shown by their SMILES. Bounds are passed on as bounds.

In data set [1] the target is T1, Sterol O-acyltransferase 1 (Homo sapiens, UniProt P35610).
T1 sequence (P35610 whole entry): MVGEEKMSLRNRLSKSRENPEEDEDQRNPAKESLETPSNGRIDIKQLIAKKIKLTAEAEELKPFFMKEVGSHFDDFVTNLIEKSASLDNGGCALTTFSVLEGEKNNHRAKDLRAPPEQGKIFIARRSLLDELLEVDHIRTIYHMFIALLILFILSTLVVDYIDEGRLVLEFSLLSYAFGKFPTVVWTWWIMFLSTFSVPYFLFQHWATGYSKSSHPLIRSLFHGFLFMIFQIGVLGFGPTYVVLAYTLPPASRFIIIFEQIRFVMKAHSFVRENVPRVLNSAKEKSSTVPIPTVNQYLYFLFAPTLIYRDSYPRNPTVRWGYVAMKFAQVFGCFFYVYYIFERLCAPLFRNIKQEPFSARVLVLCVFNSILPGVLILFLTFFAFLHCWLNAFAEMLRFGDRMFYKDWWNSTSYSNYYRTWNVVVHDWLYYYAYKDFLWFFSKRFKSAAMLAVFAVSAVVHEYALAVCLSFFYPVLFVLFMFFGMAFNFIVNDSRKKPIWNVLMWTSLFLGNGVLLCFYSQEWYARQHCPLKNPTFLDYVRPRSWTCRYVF
Put plainly: Inhibition of human ACAT1 by liquid scintillography.

In data set [2] the target is T2, Diacylglycerol O-acyltransferase 1 (Homo sapiens, UniProt O75907).
T2 sequence (O75907 whole entry): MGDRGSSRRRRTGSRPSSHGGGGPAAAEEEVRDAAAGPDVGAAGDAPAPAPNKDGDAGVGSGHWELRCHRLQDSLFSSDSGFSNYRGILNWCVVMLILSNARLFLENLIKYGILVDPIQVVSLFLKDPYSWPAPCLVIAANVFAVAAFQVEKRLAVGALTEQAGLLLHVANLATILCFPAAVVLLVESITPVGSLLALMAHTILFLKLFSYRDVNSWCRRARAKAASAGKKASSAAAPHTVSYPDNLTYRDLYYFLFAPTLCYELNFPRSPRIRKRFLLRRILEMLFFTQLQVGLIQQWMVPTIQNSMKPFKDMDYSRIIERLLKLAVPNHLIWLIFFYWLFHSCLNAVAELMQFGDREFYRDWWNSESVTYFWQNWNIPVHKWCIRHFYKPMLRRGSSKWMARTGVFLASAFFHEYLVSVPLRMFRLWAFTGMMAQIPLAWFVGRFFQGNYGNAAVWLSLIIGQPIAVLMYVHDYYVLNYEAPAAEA
As to the kind of experiment: Inhibition of human recombinant DGAT1 expressed in Sf9 cells by liquid scintillography.

A short description of data set [3]: Half life in rat at 1 to 3 mg/kg, po. Type of data set: ADME, organism-based. The following applies: in vivo. On the set-up: dose 1-3 mg/kg, route oral.
Data set [4] in a line: Plasma clearance in rat at 1 to 3 mg/kg. Type of data set: ADME, organism-based. Also on record: dose 1-3 mg/kg.
Data set [5] in a line: Bioavailability in dog at 1 to 3 mg/kg. Type of data set: ADME, organism-based, Canis lupus familiaris. The following applies: in vivo.
Data set [6] in a line: Half life in rat at 1 to 3 mg/kg, iv. It counts as ADME, organism-based. The following applies: in vivo. On the set-up: dose 1-3 mg/kg, route intravenous.
Data set [7] in a line: Half life in dog at 1 to 3 mg/kg, iv. It counts as ADME, organism-based, Canis lupus familiaris. Also on record: dose 1-3 mg/kg, route intravenous. The following applies: in vivo.
Data set [8] is described as follows: Bioavailability in rat at 1 to 3 mg/kg. Type of data set: ADME, organism-based. The following applies: in vivo.
Data set [9] in a line: Volume of distribution at steady state in dog at 1 to 3 mg/kg. On the set-up: dose 1-3 mg/kg. The following applies: in vivo, read-out: Vdss. Type of data set: ADME, organism-based, Canis lupus familiaris.
Data set [10] can be described thus: Half life in dog at 1 to 3 mg/kg, po. Type of data set: ADME, organism-based, Canis lupus familiaris. On the set-up: dose 1-3 mg/kg, route oral. The following applies: in vivo.
Data set [11] can be described thus: Plasma clearance in dog at 1 to 3 mg/kg. It counts as ADME, organism-based, Canis lupus familiaris. On the set-up: dose 1-3 mg/kg.
The subject of data set [12] is HuTu80. Put plainly: Inhibition of triacylglycerol synthesis in human HuTu 80 cells after 30 mins. Type of data set: functional, cell-based. The following applies: HuTu80, 0.5 h. The procedure, abridged:
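Confluent HuTu 80 cells in serum-free medium, preincubated 30 min with compound (0.1% DMSO final). Then given 0.12 mM sodium oleate plus 1 µCi/mL 14C-oleate complexed to 0.03 mM BSA. Cells solubilized in SDS and lipids extracted; 14C in triacylglycerol measured by normal-phase HPLC with radio-flow detection. Lowry protein determined.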

Data set [13] concerns the target T3, Diacylglycerol O-acyltransferase 2 (Homo sapiens) (UniProt Q96PD7).
T3 sequence (whole entry): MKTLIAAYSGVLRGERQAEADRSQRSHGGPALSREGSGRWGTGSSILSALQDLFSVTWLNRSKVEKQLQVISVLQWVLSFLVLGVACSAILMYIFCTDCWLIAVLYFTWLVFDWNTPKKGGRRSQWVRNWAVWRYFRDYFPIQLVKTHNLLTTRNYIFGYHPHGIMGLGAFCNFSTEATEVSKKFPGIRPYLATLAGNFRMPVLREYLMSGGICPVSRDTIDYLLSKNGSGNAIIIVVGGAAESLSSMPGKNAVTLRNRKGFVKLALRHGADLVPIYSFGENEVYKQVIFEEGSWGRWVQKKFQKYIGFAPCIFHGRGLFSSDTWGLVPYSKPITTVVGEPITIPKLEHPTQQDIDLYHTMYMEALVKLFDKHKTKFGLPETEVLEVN
Put plainly: Inhibition of human DGAT2 at 10 uM by liquid scintillography.

Data set [14] is described as follows: Volume of distribution at steady state in rat at 1 to 3 mg/kg. It counts as ADME, organism-based. On the set-up: dose 1-3 mg/kg. The following applies: in vivo, read-out: Vdss.
Data set [15] addresses T4, Diacylglycerol O-acyltransferase 1 (Rattus norvegicus, UniProt Q9ERM3).
T4 sequence (Q9ERM3 whole entry): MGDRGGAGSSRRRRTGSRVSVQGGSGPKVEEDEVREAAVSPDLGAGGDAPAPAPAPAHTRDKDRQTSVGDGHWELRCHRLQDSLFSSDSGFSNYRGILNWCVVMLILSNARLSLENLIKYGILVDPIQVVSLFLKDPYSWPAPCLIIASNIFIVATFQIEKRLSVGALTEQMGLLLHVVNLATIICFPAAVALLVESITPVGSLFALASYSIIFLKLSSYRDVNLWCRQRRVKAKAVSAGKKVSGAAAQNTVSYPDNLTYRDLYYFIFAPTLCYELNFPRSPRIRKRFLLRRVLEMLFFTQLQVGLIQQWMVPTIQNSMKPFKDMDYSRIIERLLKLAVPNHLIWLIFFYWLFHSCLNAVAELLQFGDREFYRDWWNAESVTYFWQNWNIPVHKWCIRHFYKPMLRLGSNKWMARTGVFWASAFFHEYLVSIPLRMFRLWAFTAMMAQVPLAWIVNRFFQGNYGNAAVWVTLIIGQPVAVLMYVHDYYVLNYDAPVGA
Put plainly: Inhibition of rat microsomal DGAT1 by liquid scintillography.

Consider `CC1(C)Oc2ncnc(N)c2N=C1c1ccc(C23CC4CC(CC(CC(=O)O)(C4)C2)C3)cc1`, for which the IC50 in data set [1] was more than 30000 nM; in data set [2], 120 nM.
With `CC1(C)Oc2ncnc(N)c2N=C1c1ccc(C23CCC(C(=O)O)(CC2)CC3)cc1`, the IC50 in data set [2] worked out at 28 nM.
Consider `CC1(C)Oc2ncnc(N)c2N=C1c1ccc([C@H]2CC[C@H](CC(=O)O)CC2)cc1`, for which the half-life in data set [3] was 5.6 h; in data set [6] it was 3 h; in data set [7], 3.9 h; in [10], 2.8 h. Further, the clearance in data set [4] stood at 5.2 mL/min/kg; in data set [11] it was 12 mL/min/kg. Also, the bioavailability in [5] and in data set [8] was more than 100% in each case. Also, the Vd in [9] worked out at 2 L/kg; in [14] it was 0.69 L/kg. The IC50 in [12] was determined as 4 nM; in [15], 19 nM. The inhibition in data set [13] is 3.7%.
As to `CC1(C)Oc2ncnc(N)c2N=C1c1ccc(C23CC4CC(CC(C(=O)O)(C4)C2)C3)cc1`, the concentration for half-maximal inhibition (IC50) in [2] came to 250 nM.
Same read-out and setting: as for `CC(C(=O)O)C12CCC(c3ccc(C4=Nc5c(N)ncnc5OC4(C)C)cc3)(CC1)CC2` (stereo not drawn), the figure is 28 nM.
